Results as given in ChEMBL document CHEMBL3351764, “Design, synthesis and biological activity of flavonoid derivatives as selective agonists for neuromedin U 2 receptor” (Bioorg Med Chem, 2014).
Calls of active or inactive are those of the source. The rule behind the calls is not given here.

Legend:
[1] = molecular target: Melanocortin receptor 4 (Homo sapiens) (UniProt P32245); test: Agonist activity at human MC4 receptor at 100 uM to 5 mM
[2] = molecular target: Glucagon receptor (Homo sapiens) (UniProt P47871); test: Agonist activity at human Glu receptor at 100 uM to 5 mM
Glucagon receptor (Homo sapiens), sequence (P47871 whole entry): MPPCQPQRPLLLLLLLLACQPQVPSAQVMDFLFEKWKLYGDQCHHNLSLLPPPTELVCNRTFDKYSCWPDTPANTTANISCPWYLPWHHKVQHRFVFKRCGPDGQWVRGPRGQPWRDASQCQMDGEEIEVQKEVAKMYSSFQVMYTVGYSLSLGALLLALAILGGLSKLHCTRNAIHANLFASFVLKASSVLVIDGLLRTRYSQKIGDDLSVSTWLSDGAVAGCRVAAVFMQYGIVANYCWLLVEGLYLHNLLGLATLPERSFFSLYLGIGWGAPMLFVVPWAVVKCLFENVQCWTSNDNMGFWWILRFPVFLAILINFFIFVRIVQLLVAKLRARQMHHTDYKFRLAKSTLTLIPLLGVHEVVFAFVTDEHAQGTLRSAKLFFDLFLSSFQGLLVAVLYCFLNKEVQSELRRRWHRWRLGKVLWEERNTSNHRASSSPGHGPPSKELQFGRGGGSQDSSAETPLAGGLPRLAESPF

Neuromedin-U receptor 2 = Neuromedin-U receptor 2 (Homo sapiens, UniProt Q9GZQ4); test: Agonist activity at human NMU2R transfected in HEK293 cells after 7 hrs by luciferase reporter gene assay; format: cell-based
Neuromedin-U receptor 2, sequence (Q9GZQ4 whole entry): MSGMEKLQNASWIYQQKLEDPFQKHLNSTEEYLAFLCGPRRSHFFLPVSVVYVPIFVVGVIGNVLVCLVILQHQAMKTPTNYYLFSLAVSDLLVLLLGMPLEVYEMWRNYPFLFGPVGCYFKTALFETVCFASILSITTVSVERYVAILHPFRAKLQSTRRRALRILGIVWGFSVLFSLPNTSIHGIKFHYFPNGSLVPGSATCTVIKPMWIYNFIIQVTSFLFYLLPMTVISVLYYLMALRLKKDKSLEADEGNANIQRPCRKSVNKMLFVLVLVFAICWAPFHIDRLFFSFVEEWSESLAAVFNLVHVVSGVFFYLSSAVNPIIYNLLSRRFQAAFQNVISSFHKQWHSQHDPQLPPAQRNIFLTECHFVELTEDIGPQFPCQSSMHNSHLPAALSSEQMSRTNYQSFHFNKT
Method in brief: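 HEK-293 cells were stably co-transfected with a reporter gene construct and human NMU2R cDNA in pcDNA3.1(+), maintained under G418 selection at 37 °C in 5% CO2, then seeded and incubated overnight. Compounds were added at various concentrations for 7 h at 37 °C, followed by Bright-Glo luciferase read-out. Forskolin and NMU served as positive controls. EC50 was fitted by four-parameter logistic regression; means ± SEM of three independent experiments.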

[3] = molecular target: Melanocortin receptor 3 (Mus musculus) (UniProt P33033); test: Agonist activity at mouse MC3 receptor at 100 uM to 5 mM
Melanocortin receptor 3 (Mus musculus), sequence (P33033 whole entry): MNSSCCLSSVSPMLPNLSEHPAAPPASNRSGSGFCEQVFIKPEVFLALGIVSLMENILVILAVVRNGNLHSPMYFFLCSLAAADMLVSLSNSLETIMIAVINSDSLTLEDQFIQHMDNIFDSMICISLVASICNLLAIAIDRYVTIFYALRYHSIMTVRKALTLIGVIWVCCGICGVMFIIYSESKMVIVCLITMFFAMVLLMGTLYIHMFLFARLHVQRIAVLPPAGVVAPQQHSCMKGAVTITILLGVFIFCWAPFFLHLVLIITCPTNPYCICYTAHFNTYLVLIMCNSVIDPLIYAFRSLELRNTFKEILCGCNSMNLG

[4] = molecular target: T1, Adenosine receptor A3 (Homo sapiens) (UniProt P0DMS8); test: Agonist activity at human A3 receptor at 100 uM to 5 mM
T1 sequence (whole entry): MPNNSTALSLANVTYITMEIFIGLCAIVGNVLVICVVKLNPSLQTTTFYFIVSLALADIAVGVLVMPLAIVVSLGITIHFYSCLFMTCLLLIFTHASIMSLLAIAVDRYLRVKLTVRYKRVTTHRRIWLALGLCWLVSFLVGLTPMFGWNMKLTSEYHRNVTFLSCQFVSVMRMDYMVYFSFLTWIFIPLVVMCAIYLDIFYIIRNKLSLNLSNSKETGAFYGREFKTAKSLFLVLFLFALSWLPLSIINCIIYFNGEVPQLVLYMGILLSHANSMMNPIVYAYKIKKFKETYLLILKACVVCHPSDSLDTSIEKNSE

[5] = molecular target: T2, Orexin receptor type 2 (Homo sapiens) (UniProt O43614); test: Agonist activity at human orexin 2 receptor at 100 uM to 5 mM
T2 sequence (whole entry): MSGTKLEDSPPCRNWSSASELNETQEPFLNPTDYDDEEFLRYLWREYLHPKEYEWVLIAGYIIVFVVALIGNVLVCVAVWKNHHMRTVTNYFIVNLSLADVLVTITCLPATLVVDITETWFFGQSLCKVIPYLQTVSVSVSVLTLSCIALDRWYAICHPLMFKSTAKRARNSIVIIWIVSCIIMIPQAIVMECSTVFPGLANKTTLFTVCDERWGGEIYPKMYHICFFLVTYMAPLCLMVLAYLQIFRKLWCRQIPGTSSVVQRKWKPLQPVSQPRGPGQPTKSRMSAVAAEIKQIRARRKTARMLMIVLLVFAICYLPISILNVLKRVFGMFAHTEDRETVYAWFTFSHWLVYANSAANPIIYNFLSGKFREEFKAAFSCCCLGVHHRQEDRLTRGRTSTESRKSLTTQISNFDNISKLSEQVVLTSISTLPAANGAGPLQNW

[6] = molecular target: T3, Neuromedin-U receptor 1 (Homo sapiens) (UniProt Q9HB89); test: Agonist activity at human NMU1 receptor at 100 uM to 5 mM
T3 sequence (whole entry): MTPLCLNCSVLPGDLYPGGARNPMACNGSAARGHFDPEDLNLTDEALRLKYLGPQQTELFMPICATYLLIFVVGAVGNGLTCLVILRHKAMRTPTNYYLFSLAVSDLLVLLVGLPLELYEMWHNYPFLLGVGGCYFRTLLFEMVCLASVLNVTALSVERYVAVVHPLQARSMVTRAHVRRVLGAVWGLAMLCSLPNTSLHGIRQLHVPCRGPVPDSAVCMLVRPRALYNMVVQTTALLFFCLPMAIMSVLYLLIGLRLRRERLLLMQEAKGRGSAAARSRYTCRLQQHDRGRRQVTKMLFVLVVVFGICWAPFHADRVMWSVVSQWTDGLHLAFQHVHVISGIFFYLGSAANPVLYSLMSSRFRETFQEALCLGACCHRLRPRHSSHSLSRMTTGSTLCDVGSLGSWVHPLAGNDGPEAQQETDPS

[7] = molecular target: T4, C5a anaphylatoxin chemotactic receptor 1 (Homo sapiens) (UniProt P21730); test: Agonist activity at human C5a receptor at 100 uM to 5 mM
T4 sequence (whole entry): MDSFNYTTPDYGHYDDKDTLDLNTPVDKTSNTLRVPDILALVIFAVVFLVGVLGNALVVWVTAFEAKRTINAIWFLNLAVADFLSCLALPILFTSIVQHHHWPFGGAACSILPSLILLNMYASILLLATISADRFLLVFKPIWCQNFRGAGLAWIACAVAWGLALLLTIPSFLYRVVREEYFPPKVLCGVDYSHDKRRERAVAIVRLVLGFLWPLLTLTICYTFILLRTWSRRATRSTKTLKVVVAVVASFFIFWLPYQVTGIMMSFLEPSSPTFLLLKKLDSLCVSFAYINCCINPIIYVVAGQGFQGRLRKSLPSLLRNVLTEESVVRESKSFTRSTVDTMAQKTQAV

[8] = molecular target: Melanocyte-stimulating hormone receptor (Mus musculus) (UniProt Q01727); test: Agonist activity at mouse MC1 receptor at 100 uM to 5 mM
Melanocyte-stimulating hormone receptor (Mus musculus), sequence (Q01727 whole entry, looked up): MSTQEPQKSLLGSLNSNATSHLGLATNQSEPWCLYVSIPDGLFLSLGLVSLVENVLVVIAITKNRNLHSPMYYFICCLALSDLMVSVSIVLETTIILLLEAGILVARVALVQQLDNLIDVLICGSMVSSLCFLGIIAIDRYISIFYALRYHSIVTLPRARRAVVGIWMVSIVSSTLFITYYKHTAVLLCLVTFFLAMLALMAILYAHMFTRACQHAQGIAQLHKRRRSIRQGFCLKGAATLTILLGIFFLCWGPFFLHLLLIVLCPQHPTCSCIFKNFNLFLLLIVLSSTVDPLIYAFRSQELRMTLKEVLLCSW

[9] = molecular target: T5, Adenosine receptor A1 (Homo sapiens) (UniProt P30542); test: Agonist activity at human A1 receptor at 100 uM to 5 mM
T5 sequence (whole entry): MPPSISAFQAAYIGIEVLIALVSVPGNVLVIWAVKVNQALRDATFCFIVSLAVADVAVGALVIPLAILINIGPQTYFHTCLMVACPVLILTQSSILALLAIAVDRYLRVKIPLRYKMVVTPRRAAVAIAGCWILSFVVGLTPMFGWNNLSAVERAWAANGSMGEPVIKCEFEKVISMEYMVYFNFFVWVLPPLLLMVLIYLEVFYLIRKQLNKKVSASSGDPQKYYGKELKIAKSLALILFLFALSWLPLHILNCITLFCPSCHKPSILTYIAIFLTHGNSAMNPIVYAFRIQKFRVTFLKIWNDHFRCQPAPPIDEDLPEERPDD

[10] = molecular target: Melanin-concentrating hormone receptor 1 (Homo sapiens) (UniProt Q99705); test: Agonist activity at human MCH1 receptor at 100 uM to 5 mM
Melanin-concentrating hormone receptor 1 (Homo sapiens), sequence (Q99705 whole entry): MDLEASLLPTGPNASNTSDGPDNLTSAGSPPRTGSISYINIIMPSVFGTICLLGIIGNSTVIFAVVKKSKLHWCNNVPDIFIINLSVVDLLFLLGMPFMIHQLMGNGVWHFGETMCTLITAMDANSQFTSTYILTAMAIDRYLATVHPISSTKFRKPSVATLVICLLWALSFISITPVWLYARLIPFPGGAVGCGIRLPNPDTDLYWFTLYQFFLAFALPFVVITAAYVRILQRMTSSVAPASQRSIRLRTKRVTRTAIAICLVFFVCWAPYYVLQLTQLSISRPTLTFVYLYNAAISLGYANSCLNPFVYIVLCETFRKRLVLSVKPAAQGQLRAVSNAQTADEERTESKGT

Melanocortin receptor 4 (Homo sapiens), sequence (P32245 whole entry): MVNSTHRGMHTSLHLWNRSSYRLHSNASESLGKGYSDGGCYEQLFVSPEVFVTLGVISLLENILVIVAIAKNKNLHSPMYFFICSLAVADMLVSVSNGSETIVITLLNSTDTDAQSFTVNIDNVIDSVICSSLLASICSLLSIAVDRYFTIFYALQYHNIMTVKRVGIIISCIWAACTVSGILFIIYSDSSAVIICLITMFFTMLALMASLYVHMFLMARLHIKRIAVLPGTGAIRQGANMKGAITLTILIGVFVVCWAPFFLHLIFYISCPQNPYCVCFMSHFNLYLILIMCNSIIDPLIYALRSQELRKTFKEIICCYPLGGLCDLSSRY

Row | Activity [1] | Activity [2] | EC50 (Neuromedin-U receptor 2; hek293) | Activity [3] | Activity [4] | Activity [5] | Activity [6] | Activity [8] | Activity [9] | Activity [10] | EC50 (Neuromedin-U receptor 2; read-out: EC50) | SMILES | Activity [7]
1 | inactive | inactive | Not Active | inactive | inactive | inactive | inactive | inactive | inactive | inactive | – | COc1ccc(C2C=Cc3ccccc3O2)cc1 (racemic) | inactive
2 | inactive | inactive | Not Active | inactive | inactive | inactive | inactive | inactive | inactive | inactive | – | O=c1c(O)c(-c2ccc(Cl)cc2Cl)oc2ccccc12 | inactive
3 | inactive | inactive | Not Active | inactive | inactive | inactive | inactive | inactive | inactive | inactive | – | Clc1ccc(C2C=Cc3ccccc3O2)c(Cl)c1 (racemic) | inactive
4 | inactive | inactive | Not Active | inactive | inactive | inactive | inactive | inactive | inactive | inactive | – | COc1cccc(-c2oc3ccccc3c(=O)c2O)c1 | inactive
5 | inactive | inactive | Not Active | inactive | inactive | inactive | inactive | inactive | inactive | inactive | – | O=c1c(O)c(-c2c(F)cccc2Cl)oc2ccccc12 | inactive
6 | inactive | inactive | Not Active | inactive | inactive | inactive | inactive | inactive | inactive | inactive | – | O=c1cc(-c2ccccc2F)oc2ccccc12 | inactive
7 | inactive | inactive | – | inactive | inactive | inactive | inactive | inactive | inactive | inactive | 14 µM | O=c1c(O)c(-c2cc(Br)ccc2F)oc2ccccc12 | inactive

Further lines, the compound ahead of its results:

Row | SMILES | Activity [1] | Activity [2] | EC50 (Neuromedin-U receptor 2; hek293) | Activity [3] | Activity [4] | Activity [5] | Activity [6] | Activity [8] | Activity [9] | Activity [10] | EC50 (Neuromedin-U receptor 2; read-out: EC50) | Activity [7]
8 | O=c1c(O)c(-c2ccccc2F)oc2ccccc12 | inactive | inactive | – | inactive | inactive | inactive | inactive | inactive | inactive | inactive | 37.3 µM | inactive
9 | O=c1c(O)c(-c2ccc(O)cc2)oc2ccccc12 | inactive | inactive | Not Active | inactive | inactive | inactive | inactive | inactive | inactive | inactive | – | inactive
10 | COc1ccc(F)c(-c2oc3ccccc3c(=O)c2O)c1 | inactive | inactive | – | inactive | inactive | inactive | inactive | inactive | inactive | inactive | 253 µM | inactive
11 | O=c1c(O)c(-c2c(F)ccc(F)c2Cl)oc2ccccc12 | inactive | inactive | Not Active | inactive | inactive | inactive | inactive | inactive | inactive | inactive | – | inactive
12 | COc1cc(-c2cc(=O)c3ccccc3o2)ccc1O | inactive | inactive | Not Active | inactive | inactive | inactive | inactive | inactive | inactive | inactive | – | inactive
13 | COc1ccc(-c2cc(=O)c3ccccc3o2)cc1O | inactive | inactive | Not Active | inactive | inactive | inactive | inactive | inactive | inactive | inactive | – | inactive
14 | CN(C)c1ccc(-c2oc3ccccc3c(=O)c2O)cc1 | inactive | inactive | Not Active | inactive | inactive | inactive | inactive | inactive | inactive | inactive | – | inactive
15 | O=c1c(O)c(-c2ccc(Br)cc2F)oc2ccccc12 | inactive | inactive | – | inactive | inactive | inactive | inactive | inactive | inactive | inactive | 73 µM | inactive
